Rows were chosen to be rich in hits. Some 1.5% of all compounds tested hit in one or more screens of this group.
Tb hexokinase – blocks Trypanosoma brucei hexokinase 1 activity; recombinant TbHK1, G6PDH-coupled NADH A340; inhibition, % at 10 µM; 0.11% of 220,000 active; AID 1430;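 active means inhibition of 50% or more in the single-dose primary screen; inactive means inhibition below 50%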
S1P4 antag – antagonists of human S1P4 receptor; S1P4-expressing cells, antagonist mode, reporter read-out; O95977; 0.26% of 220,000 active; inhibition, % at 4.98 µM; in the data active means inhibition above about 29%;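 further: 0% = wells stimulated with agonist and 100% = vehicle wells without agonist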
Target sequence (O95977 whole entry, looked up): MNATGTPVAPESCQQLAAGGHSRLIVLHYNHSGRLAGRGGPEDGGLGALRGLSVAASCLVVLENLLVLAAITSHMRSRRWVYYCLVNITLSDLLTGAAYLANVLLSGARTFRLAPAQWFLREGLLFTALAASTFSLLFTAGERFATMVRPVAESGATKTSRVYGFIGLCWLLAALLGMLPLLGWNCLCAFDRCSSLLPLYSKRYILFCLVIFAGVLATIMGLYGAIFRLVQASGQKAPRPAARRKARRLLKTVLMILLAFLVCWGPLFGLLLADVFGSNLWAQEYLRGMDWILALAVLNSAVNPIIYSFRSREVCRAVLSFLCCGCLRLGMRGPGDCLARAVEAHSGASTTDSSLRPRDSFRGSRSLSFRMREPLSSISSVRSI
zVAD death inh – blocks zVAD induced death of L929 cells | L929 zVAD necroptosis rescue, ATP luminescence, 24 h; with zVAD 60 µM | viability rescue, % at 10 µM | 0.38% of 220,000 active | AID 1377;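 active means activation, scaled between plate controls, above about 75%, limit read from the data; inactive means activation under that limit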;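 further: 0% = zVAD with DMSO and 100% = DMSO alone without zVAD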
S1P4 ag – human S1P4 receptor agonism. S1P4-expressing cell line, agonist reporter assay. activation, % at 4.98 µM. 0.35% of 220,000 active. AID 1509; in the data active means activation above about 11%;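 further: 0% = DMSO vehicle and 100% = reference agonist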
TNF necrop inh – inhibitors of TNF-alpha induced necroptosis in Jurkat FADD-/- cells | activation (protection from cell death), % at 10 µM | AID 463075 | 0.068% of 220,000 active | Jurkat FADD-/- TNF necroptosis rescue, ATP luminescence, 24 h; 0 = TNF only, 100 = no-TNF cells;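 active means activation, meaning protection from cell death, of at least 50% relative to plate controls; inactive means activation below 50%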;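 further: necroptosis triggered by 40 ng/mL TNF-alpha added together with compound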
Dynein cargo inh – blocks dynein driven cargo transport along microtubules; AID 1381; 3617.4 mouse cells, GR-EGFP nuclear translocation imaging; test concentration mostly 20 µM; stimulated with dexamethasone, 1 µM; stronger effect = lower value; z-score, hits read low; 0.47% of 220,000 active;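 active means plate z-score of nuclear minus cytoplasmic receptor signal below a set negative limit, without overly bright fluorescence or cell loss, cut at about -3.5 in these data, passing the limit was not always enough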;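 further: z-score of nuclear minus cytoplasmic ring GR-EGFP intensity difference per well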
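Medium: Induction medium lacking tetracycline, stripped serum | Probe or stimulus: 1.0 µM final dexamethasone stimulus | Schedule: 48 h induction, then 1 h compound, then 30 min agonist, 37 °C | Signal: Automated 10x imaging of fixed Hoechst-stained cells | Evaluation: Per-cell GR-EGFP intensity, nucleus versus surrounding cytoplasmic ring, well-averaged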
S1P4 antag conf – confirmation of human S1P4 receptor antagonists; AID 1524; 71% of 520 active; inhibition, % at 4.98 µM; shares compounds with S1P4 antag; S1P4-expressing cell line, antagonist mode, reporter read-out; in the data active means inhibition above about 30%
S1P1 antag – human S1P1 antagonism as S1P4 antagonist counter-screen. shares compounds with S1P4 antag. 37% of 520 active. cell-based S1P1 antagonist counterscreen, inhibition. inhibition, % at 4.98 µM; in the data active means inhibition above about 40%;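 further: receptor stimulated with S1P near its EC80; 0% = agonist stimulated wells and 100% = vehicle only wells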
The depositor's hits bear a star; . = no result given.

SMILES	Tb hexokinase	S1P4 antag	zVAD death inh	S1P4 ag	TNF necrop inh	Dynein cargo inh	S1P4 antag conf	S1P1 antag
CC(C)OC(=O)CC1C(=O)NCCN1C(=S)NC(=O)c1cccs1 (configuration not stated)	-11.9	-21.1	0.0	-2.1	0.1	1.27	.	.
COc1cccc(/C=N/Nc2nc3ccccc3[nH]2)c1OC	-72.9	11.4	7.2	-0.4	11.9	-0.541	.	.
CN1c2ccccc2Oc2nnc(N3CCN(Cc4ccccc4)CC3)cc21	-13.6	32.6*	53.8	1.7	3.0	0.269	25.1	15.3
Cc1cccc(Oc2ccc(Cl)cc2N)c1	10.0	7.1	-0.1	0.8	-3.2	0.87	.	.
COCCCN1CCN(C2Cc3ccccc3Sc3ccc(Cl)cc32)CC1 (configuration not stated)	-12.4	29.1*	0.2	0.4	0.7	0.786	-2.7	0.1
COc1ccc(/C=C/C(=O)OCC(=O)Nc2ccc(N3CCOCC3)cc2)cc1OC	-19.9	6.5	0.5	1.2	2.2	0.568	.	.
Cc1cccc(NNC(=O)C2CCC2)c1	-1.3	13.1	-0.8	-1.1	2.7	0.911	.	.
COc1ccc(-c2ccnc3nc(Sc4ncc(C(F)(F)F)cc4Cl)nn23)cc1	-23.9	60.6*	-0.3	-1.1	-2.5	-0.722	1.0	21.2
Cc1ccc2nc(N3CCN(c4cccc(C)c4C)CC3)c3nnnn3c2c1	-6.1	-13.2	0.7	-0.7	-1.7	-0.506	.	.
O=C(CCCc1nc(-c2ccccc2Cl)no1)N1CCOCC1	2.9	-10.1	0.4	-0.5	-0.3	-0.199	.	.
Cc1cc(C)nc(Nc2ccc(N3CCOCC3)cc2)n1	-1.8	-1.6	5.4	2.0	3.1	-0.683	.	.
CCC(=O)Nc1nc2c(OC)ccc(OC)c2s1	1.0	-13.8	1.7	-1.7	1.5	0.877	.	.
CN(C)/N=C/C=C1\CC/C(=C\c2ccc(Br)cc2)C1=O	-5.6	30.4*	0.7	-1.0	-10.8	-0.556	11.2	12.7
CCCCCCn1c(-c2cccs2)n[nH]c1=S	0.6	-4.3	1.1	-0.3	-3.7	0.86	.	.
O=C(Oc1cccc(/C=N/Nc2nc(Nc3ccccc3)nc(N3CCOCC3)n2)c1)c1ccco1	0.0	37.9*	-0.3	-1.4	9.2	-0.661	70.3*	47.6*
CN(CCC#N)C(=O)COC(=O)c1ccccc1C(=O)c1ccc(Cl)c([N+](=O)[O-])c1	-1.5	55.5*	61.2	-2.0	8.0	-1.96	111.7*	52.8*
N#Cc1cn(CCOc2ccccc2F)c2ccccc12	-1.3	37.0*	0.1	0.1	2.0	-0.0818	8.9	26.5
CCCN(CCC)CC(O)Cn1cc(/C=C/C(=O)c2cccs2)c2ccccc21 (configuration not stated)	7.8	34.3*	1.2	2.0	4.9	0.452	58.6*	74.5*
COc1ccc(C(=O)CCC(C)(C)[N+](=O)[O-])cc1	-0.8	13.0	1.0	0.7	1.3	-0.344	.	.
O=C(Nc1ccccc1)Nc1cc(OCC(F)(F)F)cc(OCC(F)(F)F)c1	33.8	101.0*	0.9	-1.2	-5.5	0.312	112.2*	-6.2
O=C(NC(Nc1nc2ccc([N+](=O)[O-])cc2s1)(C(F)(F)F)C(F)(F)F)c1ccccc1Cl	-9.7	43.4*	4.5	-1.2	-10.7	-0.504	64.5*	-1.8
CN(C)/C=C/C(=O)c1cnc(-c2ccccc2)s1	-19.5	38.1*	11.8	0.5	0.6	-0.277	-5.3	1.1
CCN(CC)c1ccc(/C=c2\sc3nc4ccccc4n3c2=O)c(O)c1	6.3	37.4*	1.4	5.5	-4.7	-0.11	22.1	-25.1
COc1ccccc1/C=C/C(C)=O	-7.3	-9.7	1.2	0.4	1.7	-0.966	.	.
CC(C)NC(=O)c1sc2nc(-c3cccs3)cc(-c3cccs3)c2c1N	-24.3	-18.0	0.2	0.7	-0.4	0.224	.	.

Screens from PubChem.
